16 compounds from ChEMBL document CHEMBL1139516, “Optimization of amide-based inhibitors of soluble epoxide hydrolase with improved water solubility” (J Med Chem, 2005) can be followed below.

Data set [1] addresses T1, Bifunctional epoxide hydrolase 2 (Mus musculus, UniProt P34914).
T1 sequence (P34914 whole entry): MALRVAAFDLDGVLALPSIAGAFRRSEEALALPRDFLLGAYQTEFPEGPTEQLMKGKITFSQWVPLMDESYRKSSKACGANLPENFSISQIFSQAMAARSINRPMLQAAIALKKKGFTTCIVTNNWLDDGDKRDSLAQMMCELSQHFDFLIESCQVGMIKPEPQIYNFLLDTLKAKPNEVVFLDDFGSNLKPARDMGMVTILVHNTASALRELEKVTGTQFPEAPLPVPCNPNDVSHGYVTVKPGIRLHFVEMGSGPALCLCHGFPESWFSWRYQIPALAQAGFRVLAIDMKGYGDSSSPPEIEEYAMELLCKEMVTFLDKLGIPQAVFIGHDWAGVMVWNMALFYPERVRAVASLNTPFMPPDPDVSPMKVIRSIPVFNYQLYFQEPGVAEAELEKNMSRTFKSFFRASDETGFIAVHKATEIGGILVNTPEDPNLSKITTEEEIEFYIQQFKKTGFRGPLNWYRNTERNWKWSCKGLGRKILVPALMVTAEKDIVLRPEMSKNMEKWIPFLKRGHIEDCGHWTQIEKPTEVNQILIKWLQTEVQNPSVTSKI
Kind of data set: Inhibitory concentration against mouse soluble epoxide hydrolase (sEH) at 0.12 uM. The essentials: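 Recombinant murine enzyme, baculovirus-expressed, affinity-purified (≥97% pure). 0.12 μM enzyme preincubated with inhibitor 5 min at 30 °C in 0.1 M sodium phosphate pH 7.4 with 0.1 mg/mL BSA. Racemic 4-nitrophenyl-trans-2,3-epoxy-3-phenylpropyl carbonate added at 40 μM. 4-Nitrophenolate formation read at 405 nm over 1 min, 30 °C. Run in triplicate. IC50 regressed from ≥5 points, at least two on each side in the linear region.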

Data set [2] addresses T2, Bifunctional epoxide hydrolase 2 (Homo sapiens, UniProt P34913).
T2 sequence (P34913 whole entry): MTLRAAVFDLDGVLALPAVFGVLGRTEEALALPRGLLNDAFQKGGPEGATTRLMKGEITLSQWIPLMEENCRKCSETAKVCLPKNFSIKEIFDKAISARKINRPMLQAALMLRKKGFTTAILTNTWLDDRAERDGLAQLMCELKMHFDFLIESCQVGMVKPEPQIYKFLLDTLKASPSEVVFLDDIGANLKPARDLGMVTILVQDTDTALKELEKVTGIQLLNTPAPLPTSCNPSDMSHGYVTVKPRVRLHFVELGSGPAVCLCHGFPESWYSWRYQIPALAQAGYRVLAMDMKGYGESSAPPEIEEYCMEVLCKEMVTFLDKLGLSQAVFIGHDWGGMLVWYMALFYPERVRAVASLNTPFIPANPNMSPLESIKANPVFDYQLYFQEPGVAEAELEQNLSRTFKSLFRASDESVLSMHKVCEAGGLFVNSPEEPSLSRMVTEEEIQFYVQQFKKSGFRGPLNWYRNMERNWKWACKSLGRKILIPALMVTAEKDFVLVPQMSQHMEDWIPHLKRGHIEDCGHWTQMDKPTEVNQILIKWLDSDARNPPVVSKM
Kind of data set: Inhibitory concentration against human soluble epoxide hydrolase (sEH) at 0.24 uM.

Data set [3] is described as follows: Solubility in sodium phosphate buffer 0.1M, pH 7.4 at 25 +/-1.5 degree C. Format: physicochemical. To be noted: read-out: S. The essentials:
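Excess solid added to 0.1 M sodium phosphate pH 7.4 at 25 ± 1.5 °C. Suspension equilibrated by 1 h sonication, then 24 h shaking. Centrifuged 5 min at 200g. Absolute amount of dissolved compound then calculated.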

The nature of data set [4]: Partition coefficient (logP). Particulars: octanol/water. It is filed as physicochemical. The essentials:
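Calculated, not measured: Crippen's method estimate.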

Converted amounts (≈) assume the structure as drawn. A value given as a limit tells only on which side of the number the result lay.

As a reminder, the IC50 is the concentration that gives 50% inhibition. The low end stands for greater potency in that assay, the high end for weaker potency in that assay. On to `O=C(CC1CCCCC1)Nc1ccccc1CO`, for which the concentration for half-maximal inhibition (IC50) in data set [1] and in data set [2] was > 100 µM throughout.
Regarding `O=C(Nc1ccccc1CO)NC1CCCCC1`, the IC50 in data set [1] and in data set [2] was > 100 µM in each case.
As to `CCCCCOC(=O)CCCOC(=O)Oc1cccc(Cl)c1`, the IC50 in data set [1] and in data set [2] was > 100 µM in each case.
In the case of `CCCCCOC(=O)CCCNC(=O)C12CC3CC(CC(C3)C1)C2`, the IC50 in data set [1] is 2.8 µM; in data set [2], 9.4 µM.
The logP is the decadic logarithm of the partition coefficient of the neutral form, usually between octanol and water. Turning to `CCCCCCCCCCCC(=O)NC12CC3CC(CC(C3)C1)C2`, the solubility in data set [3] came to 0.42 µg/mL (≈ 1.26 µM). The logP in data set [4] (read-out: logP) was found to be 5.52.
Compound `COc1ccc(NC(=O)CC2CCCCC2)cc1` returned an IC50 in data set [2] of 6.2 µM.
On to `CCCCCCCCCCNC(=O)CC12CC3CC(CC(C3)C1)C2`, for which, in data set [3], the solubility stood at 0.32 µg/mL (≈ 0.959 µM). In data set [4] (read-out: logP), the lipophilicity (logP) was 5.64.
For the compound `CCCCCOC(=O)CCCOC(=O)Cc1cccc(Cl)c1`, the half-maximal inhibitory concentration (IC50) in data set [1] and in data set [2] was > 100 µM each time.
Regarding `CCCCCOC(=O)CCCOC(=O)Nc1cccc(Cl)c1`, the half-maximal inhibitory concentration (IC50) in data set [1] was found to be 17.4 µM; in data set [2], 25.2 µM.
In the case of `CCCCCOC(=O)CCCCC(=O)NC12CC3CC(CC(C3)C1)C2`, in data set [3], the solubility worked out at 15.1 µg/mL (≈ 43.2 µM). Moreover, the lipophilicity (logP) in data set [4] (read-out: logP) turned out to be 3.53.
`CCCCCCC(O)CCCNC(=O)NC12CC3CC(CC(C3)C1)C2` (configuration not stated): the 50% inhibitory concentration (IC50) in data set [1] was 0.05 µM; in data set [2] it was 0.13 µM.
In the same order, the values of `O=C(Cc1ccccc1CO)NC1CCCCC1` are > 100 µM and > 100 µM.
On to `CCCCCOC(=O)CCCNC(=O)NC12CC3CC(CC(C3)C1)C2`, for which, in data set [3], the solubility was 1.44 µg/mL (≈ 4.11 µM). In addition, the lipophilicity (logP) in data set [4] came to 2.77.
Turning to `CCCCCOC(=O)CCCNC(=O)Oc1cccc(Cl)c1`, the IC50 in data set [1] and in data set [2] was > 100 µM throughout.
As to `CCCCCOC(=O)CCCNC(=O)CC12CC3CC(CC(C3)C1)C2`, the solubility in data set [3] stood at 17.4 µg/mL (≈ 49.8 µM). Moreover, the logP in data set [4] (read-out: logP) was 3.66.
In the case of `CCCCCCCCCCNC(=O)NC12CC3CC(CC(C3)C1)C2`, in data set [3], the solubility was 0.5 µg/mL (≈ 1.49 µM). In data set [2], this compound registered an IC50 of 0.11 µM. Further, in data set [4] (read-out: logP), the lipophilicity (logP) is 4.76.
